Reference: ChEMBL document CHEMBL3351838, “Ligand-based pharmacophore modeling and virtual screening for the discovery of novel 17β-hydroxysteroid dehydrogenase 2 inhibitors” (J Med Chem, 2014)

Key:
[1] = molecular target: T1, 17-beta-hydroxysteroid dehydrogenase type 2 (Homo sapiens) (UniProt P37059); experiment: Inhibition of 17beta-HSD2 (unknown origin) expressed in HEK293 cells lysate assessed as residual enzyme activity at 20 uM; format: cell-free
T1 sequence (whole entry): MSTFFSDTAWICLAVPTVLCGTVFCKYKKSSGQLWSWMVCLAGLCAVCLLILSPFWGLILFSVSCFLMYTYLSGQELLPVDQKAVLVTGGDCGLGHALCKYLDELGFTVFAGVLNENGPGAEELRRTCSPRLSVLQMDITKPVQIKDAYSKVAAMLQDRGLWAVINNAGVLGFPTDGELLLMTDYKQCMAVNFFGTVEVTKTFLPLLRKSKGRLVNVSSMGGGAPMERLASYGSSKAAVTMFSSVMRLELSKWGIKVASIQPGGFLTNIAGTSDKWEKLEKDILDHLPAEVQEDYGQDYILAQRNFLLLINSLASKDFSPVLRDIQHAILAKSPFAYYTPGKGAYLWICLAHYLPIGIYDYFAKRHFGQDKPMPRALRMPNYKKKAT
Summary of the method: (§1)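 Human 17β-HSD2 from lysates of calcium-phosphate-transfected HEK-293 cells (harvested 48 h). Incubated 10 min at 37 °C in TS2 buffer (pH 7.4) with inhibitor or 0.2% DMSO/chloroform. Substrate 190 nM unlabeled plus 10 nM radiolabeled estradiol with 500 μM NAD+. Stopped with excess estradiol/estrone. Radiolabeled steroids separated by TLC and counted; at least three independent measurements. Rest activity at 20 μM as % of control.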

[2] = molecular target: T2, 11-beta-hydroxysteroid dehydrogenase 1 (Homo sapiens, UniProt P28845); experiment: Inhibition of 11beta-HSD1 (unknown origin) expressed in HEK293 cells lysate assessed as residual enzyme activity at 20 uM; format: cell-free
Summary of the method: (§2)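 Lysates of stably transfected cells expressing 11β-HSD1 or 11β-HSD2, 10 min at 37 °C in TS2 buffer (pH 7.4) with inhibitor or 0.2% DMSO solvent. Reactions stopped after 10 min with excess unlabeled cortisone/cortisol. Steroids separated by TLC and quantified by scintillation counting. At least three independent measurements. Lines 2 and 3 report rest activity at 20 μM as % of control.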
Target sequence in this assay (P28845 whole entry, looked up): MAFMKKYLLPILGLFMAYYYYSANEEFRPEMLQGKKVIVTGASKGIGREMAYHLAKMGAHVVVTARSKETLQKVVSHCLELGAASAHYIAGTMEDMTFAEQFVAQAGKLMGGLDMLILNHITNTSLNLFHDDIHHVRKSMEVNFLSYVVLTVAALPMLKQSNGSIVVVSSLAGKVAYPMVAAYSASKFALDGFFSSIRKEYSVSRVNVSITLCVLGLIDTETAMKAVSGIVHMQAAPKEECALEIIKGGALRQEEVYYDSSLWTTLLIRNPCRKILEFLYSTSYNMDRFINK

[3] = molecular target: T3, 11-beta-hydroxysteroid dehydrogenase type 2 (Homo sapiens) (UniProt P80365); experiment: Inhibition of 11beta-HSD2 (unknown origin) expressed in HEK293 cells lysate assessed as residual enzyme activity at 20 uM; format: cell-free; summary of the method: as §2
T3 sequence (whole entry): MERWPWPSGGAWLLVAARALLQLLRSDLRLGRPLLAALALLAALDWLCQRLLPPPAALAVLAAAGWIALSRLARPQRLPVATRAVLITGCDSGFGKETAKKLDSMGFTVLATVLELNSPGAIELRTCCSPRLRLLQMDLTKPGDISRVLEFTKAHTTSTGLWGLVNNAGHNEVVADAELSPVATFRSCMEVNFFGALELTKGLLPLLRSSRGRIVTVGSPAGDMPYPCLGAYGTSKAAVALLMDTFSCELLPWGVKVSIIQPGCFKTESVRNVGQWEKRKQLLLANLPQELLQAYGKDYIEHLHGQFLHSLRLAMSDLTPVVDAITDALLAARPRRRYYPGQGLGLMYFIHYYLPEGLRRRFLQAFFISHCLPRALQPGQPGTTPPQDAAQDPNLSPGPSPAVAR

[4] = molecular target: T4, 17-beta-hydroxysteroid dehydrogenase type 1 (Homo sapiens) (UniProt P14061); experiment: Inhibition of 17beta-HSD1 (unknown origin) expressed in HEK293 cells lysate assessed as residual enzyme activity at 20 uM; format: cell-free
T4 sequence (whole entry): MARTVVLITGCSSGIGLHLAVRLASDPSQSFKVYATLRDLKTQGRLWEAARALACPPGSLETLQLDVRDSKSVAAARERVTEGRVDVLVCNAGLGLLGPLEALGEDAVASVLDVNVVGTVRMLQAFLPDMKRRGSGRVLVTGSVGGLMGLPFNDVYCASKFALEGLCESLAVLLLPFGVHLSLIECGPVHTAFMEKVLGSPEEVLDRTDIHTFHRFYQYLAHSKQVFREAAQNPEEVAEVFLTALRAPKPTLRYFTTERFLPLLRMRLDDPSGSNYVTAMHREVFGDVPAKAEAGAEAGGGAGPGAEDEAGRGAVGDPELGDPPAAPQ
Summary of the method: (§3)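 Lysate of HEK-293 cells transfected by calcium phosphate with human 17β-HSD1, harvested after 48 h. Incubated 10 min at 37 °C in TS2 buffer (pH 7.4) with inhibitor or 0.2% DMSO/chloroform. Substrate 190 nM unlabeled plus 10 nM radiolabeled estrone with 500 μM NADPH. Stopped with excess estradiol/estrone. TLC separation and scintillation counting; at least three independent measurements.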

[5] = molecular target: T5, 17-beta-hydroxysteroid dehydrogenase type 3 (Homo sapiens) (UniProt P37058); experiment: Inhibition of 17beta-HSD3 (unknown origin) expressed in intact HEK293 cells assessed as residual enzyme activity at 20 uM; format: cell-based
T5 sequence (whole entry): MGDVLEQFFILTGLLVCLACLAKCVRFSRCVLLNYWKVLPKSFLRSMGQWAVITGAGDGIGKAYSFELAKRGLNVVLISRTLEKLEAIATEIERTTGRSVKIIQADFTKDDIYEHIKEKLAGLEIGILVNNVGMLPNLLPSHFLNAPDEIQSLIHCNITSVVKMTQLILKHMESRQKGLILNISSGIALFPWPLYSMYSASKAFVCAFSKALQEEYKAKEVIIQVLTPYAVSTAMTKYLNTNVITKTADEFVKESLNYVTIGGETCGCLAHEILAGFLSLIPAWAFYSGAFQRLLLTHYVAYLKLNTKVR
Summary of the method: (§4)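 HEK-293 cells transiently transfected with 17β-HSD3 by calcium phosphate were seeded at 15 000 cells/well and tested 24 h later in charcoal-treated DMEM. Inhibitor was preincubated 20 min at 37 °C. Substrate was 190 nM unlabeled plus 10 nM radiolabeled androstenedione for 30 min. Reactions stopped with excess androstenedione/testosterone. TLC separation and scintillation counting.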

[6] = molecular target: T6, 17-beta-hydroxysteroid dehydrogenase type 2 (Homo sapiens, UniProt P37059); experiment: Inhibition of 17beta-HSD2 (unknown origin) expressed in HEK293 cells lysate; format: cell-free; summary of the method: as §1
T6 sequence (P37059 whole entry): T1 sequence (whole entry)

[7] = molecular target: T7, 17-beta-hydroxysteroid dehydrogenase type 1 (Homo sapiens, UniProt P14061); experiment: Inhibition of 17beta-HSD1 (unknown origin) expressed in HEK293 cells lysate; format: cell-free; summary of the method: as §3
T7 sequence (P14061 whole entry): T4 sequence (whole entry)

[8] = molecular target: T8, 17-beta-hydroxysteroid dehydrogenase type 3 (Homo sapiens, UniProt P37058); experiment: Inhibition of 17beta-HSD3 (unknown origin) expressed in intact HEK293 cells; format: cell-based; summary of the method: as §4
T8 sequence (P37058 whole entry): T5 sequence (whole entry)

[9] = molecular target: T6, 17-beta-hydroxysteroid dehydrogenase type 2; experiment: Inhibition of 17beta-HSD2 (unknown origin) expressed in intact HEK293 cells; format: cell-based
Summary of the method: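 Transfected HEK-293 cells were seeded at 15 000 cells/well 24 h after transfection and assayed 24 h later in charcoal-treated DMEM. Inhibitor was preincubated 20 min at 37 °C, followed by 190 nM unlabeled plus 10 nM radiolabeled estradiol for 20 min. Reactions stopped with excess estradiol/estrone. Steroids separated by TLC and measured by scintillation counting.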

[10] = molecular target: T2, 11-beta-hydroxysteroid dehydrogenase 1; experiment: Inhibition of 11beta-HSD1 (unknown origin) expressed in HEK293 cells lysate; format: cell-free; summary of the method: as §2
Target sequence in this assay (P28845 whole entry): as the sequence (P28845 whole entry, looked up) above

Compound | Activity [1] | Activity [3] | Activity [4] | IC50 [6] | also measured
Cc1cc(S(=O)(=O)Nc2cccc(O)c2)c(C)cc1Cl |  | > 70% |  | 1 µM | Activity [2]: > 70%; IC50 [7]: 18 µM; Activity [5]: 53%
O=C(CSc1ncccn1)Nc1cccc2nsnc12 | > 70% |  |  |  | 
COc1ccc(S(=O)(=O)Nc2ccc(C)c(O)c2)cc1 | 47% |  |  |  | 
Cc1cc(Br)c(OCC(=O)N/N=C/c2c(C)cc(O)cc2O)c(Br)c1 | 64% |  |  |  | 
COc1ccc(S(=O)(=O)Nc2cccc(O)c2)c2c1CCCC2 |  | > 70% | 53% | 15 µM | IC50 [10]: 13 µM; Activity [5]: > 70%
COc1ccc(S(=O)(=O)Nc2ccc(O)c3c2CCCC3)cc1 |  | > 70% | > 70% | 9.6 µM | IC50 [10]: 8.1 µM; Activity [5]: > 70%
COc1ccc(NS(=O)(=O)c2ccc(Cl)cc2)cc1 | > 70% |  |  |  | 
O=S(=O)(Nc1ccc(O)c(Cl)c1)c1ccc(F)cc1 | 9% | > 70% | > 70% | 3 µM | IC50 [8]: 3.9 µM; Activity [2]: > 70%; IC50 [9]: 10 µM
CC(O)c1ccccc1NS(=O)(=O)c1ccc(F)cc1 (stereo not drawn) | > 70% |  |  |  | 
Cc1ccc(NS(=O)(=O)c2ccc(Cl)cc2)cc1O | 45% |  |  |  | 
CCC(=O)c1ccc(OS(=O)(=O)c2ccc(NC(C)=O)cc2)cc1 | 67% |  |  |  | 
COc1cc(C)c(S(=O)(=O)Nc2ccc(Cl)cc2)cc1C | > 70% |  |  |  | 
Cc1cc(C)c(S(=O)(=O)Nc2cccc(O)c2)cc1C |  | > 70% | > 70% | 3.3 µM | Activity [2]: > 70%; Activity [5]: 43%
Cc1ccc(C)c(S(=O)(=O)Nc2ccc(O)cc2)c1 | 39% |  |  |  | 
C/C(=N\NC(=O)COc1ccc(C)cc1Br)c1ccc(O)cc1O | > 70% |  |  |  | 
Cc1cc(C)c(S(=O)(=O)Nc2ccc(O)cc2)c(C)c1 | 33% |  |  |  | 
O=S(=O)(Nc1ccc(O)cc1)c1ccc(Cl)cc1 | 55% |  |  |  | 
O=S(=O)(Nc1ccccc1F)c1ccc(Br)cc1 | > 70% |  |  |  | 

Now from value to compound, other results behind:

Activity [1] | Activity [3] | Activity [4] | IC50 [6] | Compound | also measured
38% |  |  |  | COc1ccc(/C=N/NC(=O)COc2c(Br)cc(C)cc2Br)c(OC)c1 | 
45% |  |  |  | O=S(=O)(Nc1ccc(F)c(Cl)c1)c1ccc(F)cc1 | 
 | > 70% | 58% | 6.3 µM | Cc1ccc(NS(=O)(=O)c2cccc(Br)c2)cc1O | Activity [2]: > 70%; Activity [5]: > 70%
15% | > 70% | > 70% | 6.9 µM | COc1cc(C)c(S(=O)(=O)Nc2cccc(O)c2)cc1C | Activity [2]: > 70%; Activity [5]: > 70%
> 70% |  |  |  | O=S(=O)(Nc1ccccc1CO)c1ccc(Cl)cc1 | 
29% | > 70% | > 70% | 33 µM | Clc1ccc(Cl)c(-c2ccc(CNc3nn[nH]n3)o2)c1 | Activity [2]: > 70%; Activity [5]: > 70%
> 70% |  |  |  | Cc1ccc(Cl)cc1NS(=O)(=O)c1ccc(F)cc1 | 
> 70% |  |  |  | CC(=O)Nc1ccc(S(=O)(=O)Oc2ccc3c(c2)NCCC3)cc1 | 
9% | 61% | 52% | 4.1 µM | Cc1cc(C)c(OCC(=O)N/N=C/c2ccc(O)cc2O)c(Br)c1 | IC50 [8]: 1.6 µM; Activity [2]: 69%; IC50 [9]: 23 µM
 | > 70% | > 70% | 4.9 µM | O=S(=O)(Nc1cccc(O)c1)c1ccc(Br)cc1 | Activity [2]: > 70%; Activity [5]: > 70%
8% | > 70% | > 70% | 1.5 µM | O=C(CSc1nccc(O)n1)Nc1cccc2nsnc12 | Activity [2]: > 70%; IC50 [9]: 1.1 µM; Activity [5]: > 70%
44% |  |  |  | Cc1cc(S(=O)(=O)Nc2cc(Cl)ccc2O)ccc1F | 
> 70% |  |  |  | CCc1ccc(CC)c(S(=O)(=O)Nc2cc(OC)ccc2OC)c1 | 
> 70% |  |  |  | COc1cc(C)c(S(=O)(=O)Nc2ccc(C(=O)O)cc2)cc1C | 
25% | > 70% | > 70% | 7.1 µM | Cc1ccc(NS(=O)(=O)c2cccc(C(F)(F)F)c2)cc1O | Activity [2]: > 70%; Activity [5]: > 70%
> 70% |  |  |  | COc1ccccc1OS(=O)(=O)c1ccc(NC(C)=O)cc1 | 
6% | > 70% | > 70% | 0.24 µM | CC(C)(C)c1ccc(S(=O)(=O)Oc2ccccc2O)cc1 | IC50 [8]: 8.5 µM; IC50 [10]: 2.1 µM; IC50 [9]: 0.52 µM
51% |  |  |  | COc1ccccc1OS(=O)(=O)c1ccc(C(C)(C)C)cc1 | 
> 70% |  |  |  | O=S(=O)(Nc1cccc(Cl)c1)c1ccc(F)cc1 | 
> 70% |  |  |  | COc1ccc(NS(=O)(=O)c2cc(C)ccc2C)cc1 | 
> 70% |  |  |  | CC(=O)Nc1ccccc1NS(=O)(=O)c1c(C)c(C)cc(C)c1C | 
> 70% |  |  |  | CC(=O)Nc1ccccc1OS(=O)(=O)c1ccc(C)c(C)c1 | 
